Experimental data taken from ChEMBL document CHEMBL3098107, “Synthesis of novel 2-cyano substituted glycyrrhetinic acid derivatives as inhibitors of cancer cells growth and NO production in LPS-activated J-774 cells” (Bioorg Med Chem, 2014).

What was measured:
[1] = tested on: J774; test: Antiinflammatory activity in mouse J774 cells assessed as inhibition of LPS-induced NO production after 24 hrs by Griess method; format: functional, cell-based; conditions: J774, 24 h
[2] = Cytotoxicity against human KB-3-1 cells assessed as cell survival after 24 hrs by MTT assay; format: functional, cell-based; conditions: KB 3-1, 24 h
Outline: (§1)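 Cells in log phase, in DMEM with 10% heat-inactivated FBS, seeded in triplicate. After 24 h adherence, they were exposed to graded doses for 24 h, then to MTT for 3 h. Formazan was dissolved in DMSO and read at 570 nm. IC50 is the concentration giving 50% survival. Three independent experiments, mean ± SEM.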

[3] = tested on: J774; test: Cytotoxicity against mouse J774 cells assessed as cell survival after 24 hrs by MTT assay; format: cell-based; conditions: J774, 24 h; outline: as §1
[4] = tested on: J774; test: Selectivity index, ratio of IC50 for mouse J774 cells to IC50 for human KB-3-1 cells; format: functional
Outline: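 SI is the IC50 from the J-774 MTT assay divided by the IC50 from the KB-3-1 MTT assay, with both IC50 values from the 24 h assays.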

[5] = Solubility of the compound in DMSO; format: physicochemical

Row | IC50 [1] | solubility [5] | Structure (SMILES) | IC50 [2] | IC50 [3] | Ratio IC50 [4]
1 | 0.11 µM | – | COC(=O)[C@@]1(C)CC[C@]2(C)CC[C@]3(C)[C@H](C(=O)C=C4[C@@]5(C)C=C(C#N)C(=O)C(C)(C)[C@@H]5CC[C@]43C)[C@@H]2C1 | 0.3 µM | 3.32 µM | 11
2 | 10.5 µM | – | COC(=O)[C@@]1(C)CC[C@]2(C)CC[C@]3(C)C(=CC[C@@H]4[C@@]5(C)C/C(=C\O)C(=O)C(C)(C)[C@@H]5CC[C@]43C)[C@@H]2C1 | 40 µM | > 100 µM | >2.5
3 | 12.4 µM | – | COC(=O)[C@@]1(C)CC[C@]2(C)CC[C@]3(C)C(=CC[C@@H]4[C@@]5(C)Cc6cnoc6C(C)(C)[C@@H]5CC[C@]43C)[C@@H]2C1 | > 100 µM | > 100 µM | –
4 | 8 µM | – | COC(=O)[C@@]1(C)CC[C@]2(C)CC[C@]3(C)C(=CC[C@@H]4[C@@]5(C)CC(C#N)=C(O)C(C)(C)[C@@H]5CC[C@]43C)[C@@H]2C1 | 80 µM | > 100 µM | >1.3
5 | 59.4 µM | – | COC(=O)[C@@]1(C)CC[C@]2(C)CC[C@]3(C)[C@H](C(=O)C[C@@H]4[C@@]5(C)CC[C@H](O)C(C)(C)[C@@H]5CC[C@]43C)[C@@H]2C1 | 6.8 µM | 56.1 µM | 8.3
6 | 23.4 µM | – | COC(=O)[C@@]1(C)CC[C@]2(C)CC[C@]3(C)[C@H](C(=O)C[C@@H]4[C@@]5(C)CCC(=O)C(C)(C)[C@@H]5CC[C@]43C)[C@@H]2C1 | 25.2 µM | > 100 µM | >3.9
7 | – | Insoluble | COC(=O)[C@@]1(C)CC[C@]2(C)CC[C@]3(C)C(=CC[C@@H]4[C@@]5(C)C=C(C#N)C(=O)C(C)(C)[C@@H]5CC[C@]43C)[C@@H]2C1 | – | – | –
8 | – | Insoluble | COC(=O)[C@@]1(C)CC[C@]2(C)CC[C@]3(C)C(=CC[C@@H]4[C@@]5(C)CCC(=O)C(C)(C)[C@@H]5CC[C@]43C)[C@@H]2C1 | – | – | –
9 | 5.6 µM | – | COC(=O)[C@]1(C)C=C2C3=CC(=O)[C@@H]4[C@@]5(C)C=C(C#N)C(=O)C(C)(C)[C@@H]5CC[C@@]4(C)[C@]3(C)CC[C@@]2(C)CC1 | 4 µM | 7 µM | 1.8
10 | 2.8 µM | – | COC(=O)[C@@]1(C)CC[C@]2(C)CC[C@]3(C)[C@H](C(=O)C[C@@H]4[C@@]5(C)C=C(C#N)C(=O)C(C)(C)[C@@H]5CC[C@]43C)[C@@H]2C1 | 5.5 µM | > 100 µM | >18.2
11 | > 100 µM | – | COC(=O)[C@]1(C)C=C2C3=CC(=O)[C@@H]4[C@@]5(C)CC[C@H](O)C(C)(C)[C@@H]5CC[C@@]4(C)[C@]3(C)CC[C@@]2(C)CC1 | – | > 100 µM | –
12 | 16.3 µM | – | COC(=O)[C@]1(C)C=C2C3=CC(=O)[C@@H]4[C@@]5(C)CCC(=O)C(C)(C)[C@@H]5CC[C@@]4(C)[C@]3(C)CC[C@@]2(C)CC1 | – | 20.1 µM | –
13 | 14.5 µM | – | COC(=O)[C@]1(C)C=C2C3=CC(=O)[C@@H]4[C@@]5(C)C/C(=C/O)C(=O)C(C)(C)[C@@H]5CC[C@@]4(C)[C@]3(C)CC[C@@]2(C)CC1 | – | 13.4 µM | –
14 | 2 µM | – | COC(=O)[C@@]1(C)CC[C@]2(C)CC[C@]3(C)C(=CC(=O)[C@@H]4[C@@]5(C)C=C(C#N)C(=O)C(C)(C)[C@@H]5CC[C@]43C)[C@@H]2C1 | 20 µM | > 100 µM | >5
15 | 29.6 µM | – | COc1ccc2c(c1)c(CC(=O)O)c(C)n2C(=O)c1ccc(Cl)cc1 [INDOMETHACIN] | – | > 100 µM | –

Row | Structure (SMILES) | IC50 [1] | solubility [5] | IC50 [2] | IC50 [3] | Ratio IC50 [4]
16 | COC(=O)[C@@]1(C)CC[C@]2(C)CC[C@]3(C)C(=CC(=O)[C@@H]4[C@@]5(C)CC[C@H](O)C(C)(C)[C@@H]5CC[C@]43C)[C@@H]2C1 | > 100 µM | – | > 100 µM | > 100 µM | –
17 | COC(=O)[C@@]1(C)CC[C@]2(C)CC[C@]3(C)C(=CC[C@@H]4[C@@]5(C)CC[C@H](O)C(C)(C)[C@@H]5CC[C@]43C)[C@@H]2C1 | – | Insoluble | – | – | –
